Reference: ChEMBL document CHEMBL1139822, “Cytotoxicity of the novel spin trapping compound 5-ethoxycarbonyl-3,5-dimethyl-pyrroline N-oxide (3,5-EDPO) and its derivatives” (Bioorg Med Chem Lett, 2007)

Assays:
SW480 [1] = test: Cytotoxicity against human SW480 cells at 50 mM after 24 hrs; type: functional
Summary of the method: (§1)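 Human colon carcinoma SW480 cultures were exposed to spin traps at 10 to 100 mM for 24 h. Cytotoxicity was read as the dose-dependent loss in cell number. LDH released into the culture supernatant was also measured and expressed per cell as % of non-treated control. Apoptotic nuclei were stained to distinguish necrosis from apoptosis.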

Hepatocyte [2] = test: Cytotoxicity in primary rat hepatocytes assessed as decrease in number of hepatocytes after 24 hrs; type: cell-based; set-up: scale not given: the % may be the effect or the level left
Hepatocyte [3] = test: Cytotoxicity in primary rat hepatocytes assessed as increase in LDH release after 24 hrs; type: cell-based
SW480 [4] = test: Cytotoxicity against human SW480 cells at 100 mM after 24 hrs; type: functional; summary of the method: as §1

CC1C=[N+]([O-])C(C)(C(=O)OC(C)C)C1 (stereo unspecified)
Activity (SW480 [1]): <25%
Activity (Hepatocyte [2]): 60%
Activity (Hepatocyte [3]): Active

CCCOC(=O)C1(C)CC(C)C=[N+]1[O-] (stereo unspecified)
Activity (SW480 [1]): <25%

CCCOC(=O)C1(C)C(C)CC=[N+]1[O-] (stereo unspecified)
Activity (SW480 [4]): 95%

CCOC(=O)C1(C)C(C)CC=[N+]1[O-] (stereo unspecified)
Activity (SW480 [1]): <25%
Activity (Hepatocyte [2]): 60%
Activity (Hepatocyte [3]): Active

CCOC(=O)C1(C)CC(C)C=[N+]1[O-] (stereo unspecified)
Activity (SW480 [1]): <25%
Activity (Hepatocyte [2]): 60%
Activity (Hepatocyte [3]): Active
